Measurements from ChEMBL document CHEMBL1154772, “Synthesis and in vitro evaluation of N-substituted maleimide derivatives as selective monoglyceride lipase inhibitors” (J Med Chem, 2009).

How the values were obtained:
[1] = species: Homo sapiens; test: Selectivity ratio of IC50 for human FAAH to IC50 for human MGL
How it was run: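 Ratio of IC50 against human FAAH ([3H]anandamide hydrolysis) to IC50 against purified human MGL ([3H]-2-OG hydrolysis), each from three independent experiments in duplicate.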

[2] = biological target: T1, Fatty-acid amide hydrolase 1 (Homo sapiens, UniProt O00519); test: Displacement of [3H]ethanolamine from human recombinant FAAH by liquid scintillation counting
T1 sequence (O00519 whole entry): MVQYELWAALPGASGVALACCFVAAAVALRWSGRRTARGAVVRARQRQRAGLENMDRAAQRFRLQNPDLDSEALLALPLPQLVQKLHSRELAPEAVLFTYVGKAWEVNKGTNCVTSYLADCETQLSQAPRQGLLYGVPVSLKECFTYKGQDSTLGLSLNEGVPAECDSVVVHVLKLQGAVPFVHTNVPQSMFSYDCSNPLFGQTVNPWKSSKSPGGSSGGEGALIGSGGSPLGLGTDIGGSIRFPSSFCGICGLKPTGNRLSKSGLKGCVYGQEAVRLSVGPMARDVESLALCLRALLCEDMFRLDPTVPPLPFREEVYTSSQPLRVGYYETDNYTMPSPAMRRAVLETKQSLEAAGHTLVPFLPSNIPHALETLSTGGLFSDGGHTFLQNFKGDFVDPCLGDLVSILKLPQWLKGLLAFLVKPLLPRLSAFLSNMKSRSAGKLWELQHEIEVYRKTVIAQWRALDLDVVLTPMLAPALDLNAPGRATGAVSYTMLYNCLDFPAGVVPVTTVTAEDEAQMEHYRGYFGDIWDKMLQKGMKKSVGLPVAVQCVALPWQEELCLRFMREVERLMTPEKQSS
How it was run: (§1)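 Recombinant human FAAH in Tris-HCl pH 7.4 added on ice to compound or DMSO. [3H]anandamide (2 μM final) in Tris-HCl with 0.1% BSA, 10 min at 37 °C. Stopped on ice with methanol-chloroform 1:1, centrifuged 850g 5 min 4 °C. Released [3H]ethanolamine in aqueous layer counted by scintillation, buffer blanks subtracted. Three independent experiments in duplicate; 1 mM single-point where no IC50.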

[3] = biological target: T2, Monoglyceride lipase (Homo sapiens, UniProt Q99685); test: Displacement of [3H]2-OG from human MGL by liquid scintillation counting
T2 sequence (Q99685 whole entry): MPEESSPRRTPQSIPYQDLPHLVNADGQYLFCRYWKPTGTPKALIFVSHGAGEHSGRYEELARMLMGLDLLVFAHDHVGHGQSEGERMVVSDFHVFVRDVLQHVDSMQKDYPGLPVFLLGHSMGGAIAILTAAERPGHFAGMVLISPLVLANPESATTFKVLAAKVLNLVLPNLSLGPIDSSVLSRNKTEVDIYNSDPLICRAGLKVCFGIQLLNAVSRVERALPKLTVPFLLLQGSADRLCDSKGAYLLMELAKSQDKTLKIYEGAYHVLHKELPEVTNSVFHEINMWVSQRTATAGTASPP
How it was run: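 Purified recombinant human MGL (5 ng) in 50 mM Tris pH 8.0, 0.1% BSA with compound or DMSO vehicle. [3H]-2-OG (10 μM) hydrolysis run 10 min at 37 °C, stopped with ice-cold methanol-chloroform 1:1. Aqueous-phase radioactivity read by liquid scintillation, no-enzyme blanks subtracted. IC50 from three independent experiments in duplicate; single-point inhibition at 1 mM where no IC50.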

[4] = biological target: T3, Fatty-acid amide hydrolase 1 (Homo sapiens) (UniProt O00519); test: Inhibition of [3H]ethanolamine binding to human recombinant FAAH at 1 mM by liquid scintillation counting; how it was run: as §1
T3 sequence (whole entry): T1 sequence (O00519 whole entry)

| Ratio IC50 [1] | IC50 [2] | IC50 [3] | inhibition [4] | Compound |
| --- | --- | --- | --- | --- |
| 77 | 214 µM | 4.17 µM | – | O=C1C=CC(=O)N1c1ccccc1Cl |
| 9 | 65 µM | 7.86 µM | – | CC(C)c1ccccc1N1C(=O)C=CC1=O |
| 41 | 87 µM | 2.12 µM | – | CCCCCCCc1ccc(N2C(=O)C=CC2=O)cc1 |
| 35 | 123 µM | 3.55 µM | – | CCc1ccc(CN2C(=O)C=CC2=O)cc1 |
| > 200 | > 500 µM | 6.6 µM | – | COc1cccc(N2C(=O)C=CC2=O)c1 |
| 5 | 10.7 µM | 2.24 µM | – | O=C1C=CC(=O)N1c1ccc(Cc2ccc(N3C(=O)C=CC3=O)cc2)cc1 |
| – | – | 24.5 µM | 40% | CN1C(=O)C=CC1=O |
| > 150 | > 500 µM | 2 µM | – | CCc1ccccc1N1C(=O)C=CC1=O |
| 0.3 | 8.32 µM | 28.8 µM | – | O=C1C=CC(=O)N1CCCCN1C(=O)C=CC1=O |
| – | 51 µM | 4.37 µM | – | O=C1C=CC(=O)N1c1ccc(Br)cc1 |
| 27 | 151 µM | 4.27 µM | – | O=C1C=CC(=O)N1c1cccc(Br)c1 |
| 39 | 85 µM | 2.14 µM | – | O=C1C=CC(=O)N1CCCCc1ccccc1 |
| > 150 | > 500 µM | 14.1 µM | – | Cc1ccc(N2C(=O)C=CC2=O)cc1 |
| 37 | 200 µM | 5.01 µM | – | O=C1C=CC(=O)N1c1ccccc1I |
| 75 | > 500 µM | 2.92 µM | – | O=C1C=CC(=O)N1c1ccccc1Br |
| 14 | 60 µM | 4.34 µM | – | O=C1C=CC(=O)N1c1ccc(I)cc1 |
| 11 | 18.2 µM | 1.7 µM | – | O=C1C=CC(=O)N1CCCCCCN1C(=O)C=CC1=O |
| > 200 | > 500 µM | 2.69 µM | – | Cc1ccccc1N1C(=O)C=CC1=O |
| 33 | 249 µM | 7.61 µM | – | O=C1C=CC(=O)N1CCc1ccccc1 |

The next lines start with the compound.

| Compound | Ratio IC50 [1] | IC50 [2] | IC50 [3] | inhibition [4] |
| --- | --- | --- | --- | --- |
| O=C1C=CC(=O)N1c1ccc(Cl)cc1 | – | 112 µM | 7.24 µM | – |
| O=C1C=CC(=O)N1Cc1ccccc1 | 36 | 186 µM | 5.14 µM | – |
| O=C1C=CC(=O)N1c1ccccc1F | 63 | 295 µM | 4.47 µM | – |
| CCc1cccc(N2C(=O)C=CC2=O)c1 | 22 | 103 µM | 4.68 µM | – |
| O=C1C=CC(=O)N1CCOCCOCCN1C(=O)C=CC1=O | – | – | 1.95 µM | 80% |
| COc1ccc(N2C(=O)C=CC2=O)cc1 | > 200 | > 500 µM | 5.75 µM | – |
| CCCc1ccc(N2C(=O)C=CC2=O)cc1 | 32 | 186 µM | 5.89 µM | – |
| COc1ccccc1N1C(=O)C=CC1=O | – | > 500 µM | 6.92 µM | – |
| O=C1C=CC(=O)N1c1cccc(I)c1 | 45 | 62 µM | 2.24 µM | – |
| CCc1ccc(N2C(=O)C=CC2=O)cc1 | 58 | 163 µM | 2.82 µM | – |
| CC(C)c1ccc(N2C(=O)C=CC2=O)cc1 | 40 | 120 µM | 2.88 µM | – |
| O=C1C=CC(=O)N1c1ccc(F)cc1 | 23 | 120 µM | 5.18 µM | – |
| O=C1C=CC(=O)N1c1ccc(O)cc1 | 30 | 288 µM | 12.9 µM | – |
| O=C1C=CC(=O)N1c1cccc(Cl)c1 | 39 | 102 µM | 2.82 µM | – |
| CCCCCCCCCN1C(=O)C=CC1=O | 12 | 40.7 µM | 3.55 µM | – |
| Cc1cccc(N2C(=O)C=CC2=O)c1 | > 200 | > 500 µM | 2.75 µM | – |
| O=C1C=CC(=O)N1c1cccc(F)c1 | 37 | 89 µM | 2.39 µM | – |
